Measurements published in ChEMBL document CHEMBL2331485, “Pyrimidoaminotropanes as potent, selective, and efficacious small molecule kinase inhibitors of the mammalian target of rapamycin (mTOR)” (J Med Chem, 2013).
Converted amounts (≈) assume the structure as drawn. The source made the active and inactive calls. No cut-off for these calls is given here.

Key:
[1] = Kinetic solubility of the compound; assay type: physicochemical; details: for solubility kinetic: read-out: Kinetic_solubility
[2] = target: Cytochrome P450 3A4 (Homo sapiens, UniProt P08684); experiment: Time dependent inhibition of human CYP3A4 preincubated for 30 mins in presence of NADPH; assay type: ADME
Procedure, shortened: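 TDI IC50 is the inhibitor concentration giving 50% loss of CYP3A4 activity after a 30 min pre-incubation with NADPH. It is reported as clean where no IC50 could be measured.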

[3] = Cytotoxicity against human MCF7 neo/Her2 cells after 3 days by CellTiter-Glo assay; details: MCF7, 72 h
[4] = system: PC-3; experiment: Cytotoxicity against human PC3 cells after 4 days by CellTiter-Glo assay; details: PC-3, 96 h
[5] = system: Canis familiaris; experiment: Unbound blood clearance in iv dosed dog; assay type: ADME, organism-based, Canis lupus familiaris; details: in vivo
[6] = Antitumor activity against human MCF7-neo/Her2 xenografted in nude mouse at 12.5 mg/kg, qd measured after 14 days; assay type: functional; details: 336 h, read-out: TGI
[7] = target: T1, Phosphatidylinositol 4,5-bisphosphate 3-kinase catalytic subunit delta isoform (Homo sapiens) (UniProt O00329); experiment: Inhibition of PI3Kdelta (unknown origin) at 1 uM
T1 sequence (whole entry): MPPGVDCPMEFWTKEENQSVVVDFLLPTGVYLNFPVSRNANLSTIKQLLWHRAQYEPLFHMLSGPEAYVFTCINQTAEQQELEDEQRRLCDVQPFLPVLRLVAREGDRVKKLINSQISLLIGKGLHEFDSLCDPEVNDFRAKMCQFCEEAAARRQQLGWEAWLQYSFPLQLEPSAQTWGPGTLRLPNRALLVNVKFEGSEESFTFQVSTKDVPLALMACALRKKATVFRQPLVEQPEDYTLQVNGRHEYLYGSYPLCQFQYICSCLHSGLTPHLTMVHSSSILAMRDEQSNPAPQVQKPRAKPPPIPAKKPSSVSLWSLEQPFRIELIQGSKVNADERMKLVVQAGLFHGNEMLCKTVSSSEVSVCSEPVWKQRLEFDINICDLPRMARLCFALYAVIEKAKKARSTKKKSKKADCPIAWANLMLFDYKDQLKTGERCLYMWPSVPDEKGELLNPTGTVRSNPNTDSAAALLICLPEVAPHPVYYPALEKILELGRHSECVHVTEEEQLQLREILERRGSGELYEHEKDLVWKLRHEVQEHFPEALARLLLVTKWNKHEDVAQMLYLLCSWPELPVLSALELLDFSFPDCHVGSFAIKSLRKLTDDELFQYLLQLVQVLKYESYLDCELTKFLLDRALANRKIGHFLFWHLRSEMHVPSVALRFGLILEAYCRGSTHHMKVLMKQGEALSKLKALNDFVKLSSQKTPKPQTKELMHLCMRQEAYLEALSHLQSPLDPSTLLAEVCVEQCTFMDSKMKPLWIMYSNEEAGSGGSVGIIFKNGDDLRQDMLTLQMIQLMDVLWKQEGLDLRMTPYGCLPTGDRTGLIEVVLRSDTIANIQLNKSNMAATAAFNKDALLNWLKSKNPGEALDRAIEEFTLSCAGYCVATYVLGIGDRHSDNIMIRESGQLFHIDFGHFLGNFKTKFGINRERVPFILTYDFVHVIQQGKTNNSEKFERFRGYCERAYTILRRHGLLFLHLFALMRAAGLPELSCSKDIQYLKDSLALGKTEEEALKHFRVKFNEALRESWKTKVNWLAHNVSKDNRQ

[8] = system: Mus musculus; experiment: Inhibition of mTORC2-mediated AKT phosphorylation in human PC3 cells xenografted in NCR mouse up to 5 mg/kg, po measured at 6 hrs; assay type: functional, organism-based; parameters: dose 5 mg/kg; details: PC-3
[9] = system: Mus musculus; experiment: Inhibition of mTORC1-mediated S6RP phosphorylation in human PC3 cells xenografted in NCR mouse up to 5 mg/kg, po measured at 6 hrs; assay type: functional, organism-based; parameters: dose 5 mg/kg; details: PC-3
[10] = Half life in iv dosed dog; assay type: ADME, organism-based, Canis lupus familiaris; details: in vivo
[11] = Volume of distribution at steady state in iv dosed dog; assay type: ADME, organism-based, Canis lupus familiaris; details: in vivo, read-out: Vdss
[12] = Blood clearance in iv dosed dog; assay type: ADME, organism-based, Canis lupus familiaris; details: whole blood
[13] = Plasma protein binding in mouse at 5 uM after 4 hrs by rapid equilibrium dialysis; assay type: ADME, cell-free; details: read-out: PPB (converted)
[14] = Plasma protein binding in human at 5 uM after 4 hrs by rapid equilibrium dialysis; assay type: ADME, cell-free; details: read-out: PPB (converted)
[15] = Plasma protein binding in rat at 5 uM after 4 hrs by rapid equilibrium dialysis; assay type: ADME, cell-free; details: read-out: PPB (converted)
[16] = Half life in mouse at 1 mg/kg, iv; assay type: ADME, organism-based; parameters: dose 1 mg/kg, route intravenous; details: in vivo
Procedure, shortened: (§1)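 Mouse PK used iv dosing at 1 mg/kg as a 60% PEG solution and po dosing at 5 mg/kg as a suspension in MCT. Clearance, unbound clearance, Vss, t1/2 and oral bioavailability were derived from these doses.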

[17] = Oral bioavailability in mouse at 5 mg/kg; assay type: ADME, organism-based; details: in vivo; procedure, shortened: as §1
[18] = Volume of distribution at steady state in mouse at 1 mg/kg, iv; assay type: ADME, organism-based; parameters: dose 1 mg/kg, route intravenous; details: in vivo, read-out: Vdss; procedure, shortened: as §1
[19] = Clearance in mouse at 1 mg/kg, iv; assay type: ADME, organism-based; parameters: dose 1 mg/kg, route intravenous; details: in vivo; procedure, shortened: as §1
[20] = system: Mus musculus; experiment: Unbound clearance in mouse at 1 mg/kg, iv; assay type: ADME, organism-based; parameters: dose 1 mg/kg, route intravenous; details: in vivo; procedure, shortened: as §1
[21] = Clearance in mouse liver microsomes; assay type: ADME, Microsome
[22] = Clearance in rat liver microsomes; assay type: ADME, Microsome
[23] = Clearance in human liver microsomes; assay type: ADME, Microsome
[24] = Inhibition of mTORC2 in human NCI-PC3 cells assessed as inhibition of AKT phosphorylation
[25] = target: mTORC1 (Homo sapiens, UniProt P42345); experiment: Inhibition of mTORC1 in human NCI-PC3 cells assessed as inhibition of p70S6K phosphorylation; assay type: cell-based
[26] = target: Serine/threonine-protein kinase mTOR (Homo sapiens, UniProt P42345); experiment: Inhibition of human recombinant mTOR expressed in insect cells assessed as inhibition of phosphorylation of (GFP)-4-EBP1 protein after 30 mins by fluorescence resonance energy transfer assay

Sequence of Cytochrome P450 3A4 (P08684 whole entry): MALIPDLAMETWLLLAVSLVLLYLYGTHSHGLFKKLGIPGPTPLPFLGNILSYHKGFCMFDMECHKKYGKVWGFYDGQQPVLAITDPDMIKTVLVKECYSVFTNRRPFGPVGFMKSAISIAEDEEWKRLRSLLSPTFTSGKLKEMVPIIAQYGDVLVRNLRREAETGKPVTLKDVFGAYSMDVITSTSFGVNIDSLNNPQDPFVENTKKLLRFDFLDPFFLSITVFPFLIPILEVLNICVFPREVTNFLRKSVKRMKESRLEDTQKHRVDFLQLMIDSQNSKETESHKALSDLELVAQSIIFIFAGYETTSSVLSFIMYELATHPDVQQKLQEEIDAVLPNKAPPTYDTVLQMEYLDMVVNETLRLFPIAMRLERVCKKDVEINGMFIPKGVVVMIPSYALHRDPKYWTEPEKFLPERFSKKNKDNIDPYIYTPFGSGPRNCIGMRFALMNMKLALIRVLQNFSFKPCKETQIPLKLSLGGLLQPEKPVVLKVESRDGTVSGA

Structure (SMILES): CCNC(=O)Nc1ccc(-c2nc3c(c(N4CCOC[C@@H]4C)n2)CN(C2COC2)CC3)cc1
- solubility kinetic [1]: 40 µM (≈ 18.1 µg/mL)
- IC50 [2]: 2500 nM
- EC50 [3]: 1200 nM
- EC50 [4]: 797 nM

Structure (SMILES): CCNC(=O)Nc1ccc(-c2nc3c(c(N4CCOC[C@@H]4C)n2)C[C@@H]2CC[C@H]3N2C2COC2)cc1
- CL free [5]: 44 mL/min/kg
- inhibition in vivo at 12.5 mg/kg [6]: 57%
- inhibition [7]: 51%
- inhibition [8]: Active
- inhibition [9]: Active
- half-life [10]: 3.1 h
- Vd [11]: 3 L/kg
- clearance [12]: 6 mL/min/kg
- fraction unbound at 4 h, 5 µM [13]: 0.13
- fraction unbound at 4 h, 5 µM [14]: 0.15
- fraction unbound at 4 h, 5 µM [15]: 0.24
- half-life [16]: 2 h
- bioavailability [17]: 82%
- Vd [18]: 0.53 L/kg
- clearance [19]: 4.8 mL/min/kg
- CL free [20]: 38 mL/min/kg
- CLhep predicted [21]: 51 mL/min/kg
- CLhep predicted [22]: 27 mL/min/kg
- CLhep predicted [23]: 14 mL/min/kg
- Kinetic_solubility [1]: soluble
- IC50 [2]: > 10000 nM
- EC50 [3]: 75 nM
- EC50 [4]: 29 nM
- IC50 [24]: 3.4 nM
- IC50 [25]: 2.7 nM
- Ki [26]: 1.5 nM

Structure (SMILES): CCNC(=O)Nc1ccc(-c2nc3c(c(N4CCOC[C@@H]4C)n2)C[C@H]2CC[C@@H]3N2C)cc1
- Kinetic_solubility [1]: soluble
- EC50 [3]: 489 nM
- EC50 [4]: 123 nM
- IC50 [24]: 16 nM

Structure (SMILES): CCNC(=O)Nc1ccc(-c2nc3c(c(N4CCOC[C@@H]4C)n2)[C@H]2CC[C@@H](C3)N2CC)cc1
- solubility kinetic [1]: > 75 µM
- EC50 [3]: 184 nM
- EC50 [4]: 145 nM
- IC50 [24]: 3.2 nM

Structure (SMILES): CCNC(=O)Nc1ccc(-c2nc3c(c(N4CCOC[C@@H]4C)n2)C[C@@H]2CC[C@H]3N2C)cc1
- fraction unbound at 4 h, 5 µM [13]: 0.14
- fraction unbound at 4 h, 5 µM [15]: 0.32
- half-life [16]: 1.3 h
- bioavailability [17]: 133%
- Vd [18]: 1.5 L/kg
- clearance [19]: 24 mL/min/kg
- CL free [20]: 165 mL/min/kg
- CLhep predicted [21]: 50 mL/min/kg
- CLhep predicted [22]: 22 mL/min/kg
- CLhep predicted [23]: 14 mL/min/kg
- Kinetic_solubility [1]: soluble
- EC50 [3]: 84 nM
- EC50 [4]: 37 nM
- IC50 [24]: 2.1 nM

Structure (SMILES): CCNC(=O)Nc1ccc(-c2nc3c(c(N4CCOC[C@@H]4C)n2)[C@@H]2CC[C@H](C3)N2C)cc1
- fraction unbound at 4 h, 5 µM [13]: 0.54
- fraction unbound at 4 h, 5 µM [14]: 0.81
- fraction unbound at 4 h, 5 µM [15]: 0.8
- half-life [16]: 1.07 h
- bioavailability [17]: 82%
- Vd [18]: 2.6 L/kg
- clearance [19]: 34 mL/min/kg
- CL free [20]: 53 mL/min/kg
- CLhep predicted [21]: 58 mL/min/kg
- CLhep predicted [22]: 28 mL/min/kg
- CLhep predicted [23]: 15 mL/min/kg
- solubility kinetic [1]: > 75 µM
- EC50 [3]: 158 nM
- EC50 [4]: 152 nM
- IC50 [24]: 6.7 nM

Structure (SMILES): CCNC(=O)Nc1ccc(-c2nc3c(c(N4CCOC[C@@H]4C)n2)[C@H]2CC[C@@H](C3)N2C2COC2)cc1
- solubility kinetic [1]: > 75 µM
- IC50 [2]: > 10000 nM
- EC50 [3]: 268 nM
- EC50 [4]: 180 nM
- IC50 [24]: 29 nM

Structure (SMILES): CCNC(=O)Nc1ccc(-c2nc3c(c(N4CCOC[C@@H]4C)n2)C[C@@H]2CC[C@H]3N2S(C)(=O)=O)cc1
- fraction unbound at 4 h, 5 µM [13]: 0.05
- fraction unbound at 4 h, 5 µM [14]: 0.14
- fraction unbound at 4 h, 5 µM [15]: 0.1
- half-life [16]: 1.02 h
- bioavailability [17]: 53%
- Vd [18]: 1.59 L/kg
- clearance [19]: 17.8 mL/min/kg
- CL free [20]: 342 mL/min/kg
- CLhep predicted [21]: 49 mL/min/kg
- CLhep predicted [22]: 26 mL/min/kg
- CLhep predicted [23]: 11 mL/min/kg
- Kinetic_solubility [1]: soluble
- IC50 [2]: 5000 nM
- EC50 [3]: 47 nM
- EC50 [4]: 25 nM
- IC50 [24]: 1.6 nM
